Results as given in ChEMBL document CHEMBL3414553, “Novel imidazo[2,1-b]-1,3,4-thiadiazoles as promising antifungal agents against clinical isolate of Cryptococcus neoformans” (2015).
≈ marks a conversion by molar mass, not a printed value.

Legend:
Format in all cases: functional
Candida albicans [1] = test: Antifungal activity against Candida albicans ATCC 90028 after 24 hrs by two-fold broth microdilution method; settings: ATCC 90028, 24 h
Procedure, shortened: (§1)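 Strains subcultured one day before testing; colonies suspended in sterile water and adjusted to 0.5 McFarland (1.5 × 10^8 cfu/ml). Two-fold dilutions in MHB (medium pH 7.4 ± 0.1), final 200 to 0.39 µg/ml. Incubated 37 ± 1 °C for 24 h, then resazurin (0.4 mg/ml) added for a further 5 h. MIC read by colour: blue = no growth, pink = growth.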

Candida albicans [2] = test: Antifungal activity against Candida albicans clinical isolate after 24 hrs by two-fold broth microdilution method; procedure, shortened: as §1
Cryptococcus neoformans [3] = test: Antifungal activity against […] ATCC 66031 after 24 hrs by two-fold broth microdilution method; settings: ATCC 66031, 24 h; procedure, shortened: as §1
Cryptococcus neoformans [4] = test: Antifungal activity against […] clinical isolate after 24 hrs by two-fold broth microdilution method; procedure, shortened: as §1
Aspergillus niger = test: Antifungal activity against Aspergillus niger ATCC 16404 after 24 hrs by two-fold broth microdilution method; settings: ATCC 16404, 24 h; procedure, shortened: as §1
Staphylococcus aureus = test: Antibacterial activity against Staphylococcus aureus ATCC 25923 after 24 hrs by two-fold broth microdilution method; settings: ATCC 25923, 24 h; procedure, shortened: as §1
Bacillus subtilis = test: Antibacterial activity against Bacillus subtilis ATCC 6051 after 24 hrs by two-fold broth microdilution method; settings: ATCC 6051, 24 h; procedure, shortened: as §1
Escherichia coli = test: Antibacterial activity against Escherichia coli ATCC 35218 after 24 hrs by two-fold broth microdilution method; settings: ATCC 35218, 24 h; procedure, shortened: as §1
Pseudomonas aeruginosa = test: Antibacterial activity against Pseudomonas aeruginosa ATCC 27853 after 24 hrs by two-fold broth microdilution method; settings: ATCC 27853, 24 h; procedure, shortened: as §1
Candida albicans [5] = test: Antimicrobial activity against Candida albicans
Candida tropicalis = test: Antimicrobial activity against Candida tropicalis
Cryptococcus neoformans [6] = test: Antimicrobial activity against […]
MCF7 = test: Cytotoxicity against human MCF7 cells
MDA-MB-231 = test: Cytotoxicity against human MDA-MB-231 cells
MDA-MB-468 = test: Cytotoxicity against human MDA-MB-468 cells
[7] = Cytotoxicity against human OVCAR3 cells; settings: OVCAR-3
[8] = Cytotoxicity against human HL60 cells; settings: HL-60

SMILES | MIC (Candida albicans [1]) [µg/mL] | MIC (Candida albicans [2]) [µg/mL] | MIC (Cryptococcus neoformans [3]) [µg/mL] | MIC (Cryptococcus neoformans [4]) [µg/mL] | MIC (Aspergillus niger) [µg/mL] | MIC (Staphylococcus aureus) [µg/mL] | MIC (Bacillus subtilis) [µg/mL] | MIC (Escherichia coli) [µg/mL] | MIC (Pseudomonas aeruginosa) [µg/mL] | MIC (Candida albicans [5]) [µg/mL] | MIC (Candida tropicalis) [µg/mL] | MIC (Cryptococcus neoformans [6]) [µg/mL] | GI50 (MCF7) [µM] | GI50 (MDA-MB-231) [µM] | GI50 (MDA-MB-468) [µM] | GI50 [7] [µM] | GI50 [8] [µM]
O=C(/C=C/c1c(-c2ccc(Br)cc2)nc2sc(-c3ccccc3)nn12)c1cccs1 | 200 (≈ 406 µM) | > 200 | 6.25 (≈ 12.7 µM) | 6.25 (≈ 12.7 µM) | > 200 | > 200 | > 200 | > 200 | > 200 | – | – | – | – | – | – | – | –
O=C(/C=C/c1c(-c2ccc(Br)cc2)nc2sc(-c3ccccc3)nn12)c1ccccc1 | > 200 | > 200 | 25 (≈ 51.4 µM) | 200 (≈ 411 µM) | > 200 | > 200 | > 200 | > 200 | > 200 | – | – | – | – | – | – | – | –
Brc1ccc(-c2nc3sc(-c4ccccc4Br)nn3c2/C=N/C2CC2)cc1 | 25 (≈ 49.8 µM) | 50 (≈ 99.6 µM) | 100 (≈ 199 µM) | 200 (≈ 398 µM) | 100 (≈ 199 µM) | 200 (≈ 398 µM) | 200 (≈ 398 µM) | 200 (≈ 398 µM) | 50 (≈ 99.6 µM) | – | – | – | – | – | – | – | –
Cc1ccc(C(=O)/C=C/c2c(-c3ccc(Br)cc3)nc3sc(-c4ccccc4Br)nn23)cc1 | 200 (≈ 345 µM) | > 200 | 1.56 (≈ 2.69 µM) | 12.5 (≈ 21.6 µM) | > 200 | 100 (≈ 173 µM) | > 200 | > 200 | > 200 | – | – | – | – | – | – | – | –
Clc1ccccc1-c1nn2c(/C=N/C3CCCCC3)c(-c3ccc(Br)cc3)nc2s1 | 12.5 (≈ 25 µM) | 25 (≈ 50 µM) | 100 (≈ 200 µM) | > 200 | 100 (≈ 200 µM) | 200 (≈ 400 µM) | 200 (≈ 400 µM) | 200 (≈ 400 µM) | 50 (≈ 100 µM) | – | – | – | – | – | – | – | –
Brc1ccc(-c2nc3sc(-c4ccccc4Br)nn3c2/C=N/C2CCCCC2)cc1 | 50 (≈ 91.9 µM) | 50 (≈ 91.9 µM) | 100 (≈ 184 µM) | 200 (≈ 367 µM) | 50 (≈ 91.9 µM) | 200 (≈ 367 µM) | 200 (≈ 367 µM) | 200 (≈ 367 µM) | 50 (≈ 91.9 µM) | – | – | – | – | – | – | – | –
Clc1ccc(-c2nn3c(/C=N/C4CCCCC4)c(-c4ccc(Br)cc4)nc3s2)cc1 | 50 (≈ 100 µM) | 50 (≈ 100 µM) | 100 (≈ 200 µM) | > 200 | 100 (≈ 200 µM) | 200 (≈ 400 µM) | 200 (≈ 400 µM) | 200 (≈ 400 µM) | 50 (≈ 100 µM) | – | – | – | – | – | – | – | –
C[C@@H]1[C@H](O)[C@@H](C)/C=C/C=C/C=C/C=C/C=C/C=C/C=C/[C@H](O[C@@H]2O[C@H](C)[C@@H](O)[C@H](N)[C@@H]2O)C[C@@H]2O[C@](O)(C[C@@H](O)C[C@@H](O)[C@H](O)CC[C@@H](O)C[C@@H](O)CC(=O)O[C@H]1C)C[C@H](O)[C@H]2C(=O)O [AMPHOTERICIN B] | 0.25 (≈ 0.271 µM) | 25 (≈ 27.1 µM) | 1 (≈ 1.08 µM) | 1 (≈ 1.08 µM) | 1.95 (≈ 2.11 µM) | – | – | – | – | – | – | – | – | – | – | – | –
COc1ccc(-c2nn3cc(-c4ccc(Br)cc4)nc3s2)cc1OC | – | – | – | – | – | – | – | – | – | 6.25 (≈ 15 µM) | 12.5 (≈ 30 µM) | 6.25 (≈ 15 µM) | – | – | – | – | –
COc1ccc(C(=O)/C=C2\C(=O)Nc3ccc(Cl)cc32)cc1OC | – | – | – | – | – | – | – | – | – | – | – | – | 3.95 | 8.54 | 4.76 | – | –
O=C(/C=C/c1c(-c2ccc(Br)cc2)nc2sc(-c3ccccc3Br)nn12)c1cccs1 | > 200 | > 200 | 3.12 (≈ 5.47 µM) | 12.5 (≈ 21.9 µM) | > 200 | > 200 | > 200 | > 200 | > 200 | – | – | – | – | – | – | – | –
Cc1ccc(C(=O)/C=C/c2c(-c3ccc(Br)cc3)nc3sc(-c4ccccc4Cl)nn23)cc1 | 50 (≈ 93.5 µM) | > 200 | 50 (≈ 93.5 µM) | 100 (≈ 187 µM) | > 200 | 200 (≈ 374 µM) | > 200 | > 200 | > 200 | – | – | – | – | – | – | – | –
Brc1ccc(-c2nc3sc(-c4ccccc4)nn3c2/C=N/C2CC2)cc1 | 25 (≈ 59.1 µM) | 50 (≈ 118 µM) | 100 (≈ 236 µM) | > 200 | 100 (≈ 236 µM) | 200 (≈ 472 µM) | 200 (≈ 472 µM) | 200 (≈ 472 µM) | 50 (≈ 118 µM) | – | – | – | – | – | – | – | –
CC1=NN2C(=NC(C)C2C(=O)NNc2ccc(O)cc2)S1 (configuration not stated) | – | – | – | – | – | – | – | – | – | – | – | – | 4.51 | – | – | 5.51 | 4.5
COc1ccc(-c2nn3c(/C=N/C4CC4)c(-c4ccc(Br)cc4)nc3s2)cc1 | 25 (≈ 55.1 µM) | 50 (≈ 110 µM) | 100 (≈ 221 µM) | > 200 | 100 (≈ 221 µM) | 200 (≈ 441 µM) | 200 (≈ 441 µM) | 200 (≈ 441 µM) | 25 (≈ 55.1 µM) | – | – | – | – | – | – | – | –
O=C(/C=C/c1c(-c2ccc(Br)cc2)nc2sc(-c3ccccc3Cl)nn12)c1cccs1 | 50 (≈ 94.9 µM) | > 200 | 200 (≈ 380 µM) | 200 (≈ 380 µM) | > 200 | > 200 | > 200 | > 200 | > 200 | – | – | – | – | – | – | – | –
